Source: ChEMBL document CHEMBL1139946, “1-Aryl-4,6-dihydropyrazolo[4,3-d][1]benzazepin-5(1H)-ones: a new class of antiproliferative agents with selectivity for human leukemia and breast cancer cell lines” (Eur J Med Chem, 2007)

Experiments:
[1] = target: RAC-alpha serine/threonine-protein kinase (Homo sapiens) (UniProt P31749); assay: Inhibition of AKT1 at 10 uM
[2] = target: Receptor tyrosine-protein kinase erbB-2 (Homo sapiens) (UniProt P04626); assay: Inhibition of ERBB2 at 10 uM
[3] = target: Serine/threonine-protein kinase PLK1 (Homo sapiens) (UniProt P53350); assay: Inhibition of PLK1 at 10 uM
Chain of Serine/threonine-protein kinase PLK1 (Homo sapiens) (P53350 whole entry): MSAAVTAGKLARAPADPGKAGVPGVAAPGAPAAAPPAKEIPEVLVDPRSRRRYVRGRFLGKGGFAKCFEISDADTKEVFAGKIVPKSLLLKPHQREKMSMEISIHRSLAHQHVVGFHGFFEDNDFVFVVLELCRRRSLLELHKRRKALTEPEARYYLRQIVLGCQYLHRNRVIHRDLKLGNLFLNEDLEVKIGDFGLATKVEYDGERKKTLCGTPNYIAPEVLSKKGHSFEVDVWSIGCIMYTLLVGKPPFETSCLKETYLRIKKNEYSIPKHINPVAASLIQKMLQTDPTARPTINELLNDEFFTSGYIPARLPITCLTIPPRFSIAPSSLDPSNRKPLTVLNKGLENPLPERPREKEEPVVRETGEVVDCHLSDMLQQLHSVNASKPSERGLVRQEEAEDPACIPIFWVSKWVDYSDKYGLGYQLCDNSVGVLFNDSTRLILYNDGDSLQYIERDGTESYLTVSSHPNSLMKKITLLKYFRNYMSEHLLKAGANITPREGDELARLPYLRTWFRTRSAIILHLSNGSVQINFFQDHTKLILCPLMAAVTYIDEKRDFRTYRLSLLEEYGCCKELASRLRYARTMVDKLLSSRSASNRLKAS

MDA-MB-435 = assay: Antitumor activity against human MDA-MB435 cells after 48 hrs by sulforhodamine B protein assay; format: functional; settings: MDA-MB-435, 48 h
In short: (§1)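 Part of the NCI 60-cell-line screen. Compounds tested at five concentrations (10^-8 to 10^-4 M) with continuous exposure for 48 h. Cell growth read by sulforhodamine B protein assay, with percent growth from optical density of treated versus untreated control cultures. GI50 is the concentration giving 50% net growth inhibition.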

[4] = target: T1, Ephrin type-B receptor 4 (Homo sapiens) (UniProt P54760); assay: Inhibition of EphB4 at 10 uM
T1 sequence (whole entry): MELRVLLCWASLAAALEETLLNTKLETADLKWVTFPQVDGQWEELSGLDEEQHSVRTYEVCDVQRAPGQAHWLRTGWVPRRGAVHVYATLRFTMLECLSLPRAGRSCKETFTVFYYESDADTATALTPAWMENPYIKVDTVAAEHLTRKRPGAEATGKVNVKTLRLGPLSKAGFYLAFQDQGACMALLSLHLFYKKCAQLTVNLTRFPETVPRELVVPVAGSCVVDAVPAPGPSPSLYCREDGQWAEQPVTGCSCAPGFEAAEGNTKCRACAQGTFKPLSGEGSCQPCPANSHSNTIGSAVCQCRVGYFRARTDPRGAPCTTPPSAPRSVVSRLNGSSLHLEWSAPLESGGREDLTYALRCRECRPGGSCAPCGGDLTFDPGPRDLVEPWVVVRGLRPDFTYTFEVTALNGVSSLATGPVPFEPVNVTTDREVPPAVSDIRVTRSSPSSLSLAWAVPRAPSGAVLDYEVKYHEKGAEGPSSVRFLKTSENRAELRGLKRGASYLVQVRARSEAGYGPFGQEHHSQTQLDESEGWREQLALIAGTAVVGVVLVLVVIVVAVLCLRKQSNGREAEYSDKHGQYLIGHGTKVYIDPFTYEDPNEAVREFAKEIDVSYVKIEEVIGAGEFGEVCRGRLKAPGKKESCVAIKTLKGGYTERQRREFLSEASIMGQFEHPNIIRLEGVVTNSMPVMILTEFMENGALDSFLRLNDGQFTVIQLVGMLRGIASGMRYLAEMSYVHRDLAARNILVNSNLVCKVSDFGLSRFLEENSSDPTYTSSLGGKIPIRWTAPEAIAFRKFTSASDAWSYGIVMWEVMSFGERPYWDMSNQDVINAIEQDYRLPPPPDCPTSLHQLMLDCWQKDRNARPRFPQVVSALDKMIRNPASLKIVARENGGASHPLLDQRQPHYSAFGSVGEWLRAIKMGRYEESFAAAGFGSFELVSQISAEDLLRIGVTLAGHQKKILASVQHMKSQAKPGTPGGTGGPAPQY

[5] = target: Vascular endothelial growth factor receptor 2 (Homo sapiens) (UniProt P35968); assay: Inhibition of VEGFR2 at 10 uM
[6] = target: Serine/threonine-protein kinase PAK 4 (Homo sapiens) (UniProt O96013); assay: Inhibition of PAK4 at 10 uM
Chain of Serine/threonine-protein kinase PAK 4 (Homo sapiens) (O96013 whole entry, looked up): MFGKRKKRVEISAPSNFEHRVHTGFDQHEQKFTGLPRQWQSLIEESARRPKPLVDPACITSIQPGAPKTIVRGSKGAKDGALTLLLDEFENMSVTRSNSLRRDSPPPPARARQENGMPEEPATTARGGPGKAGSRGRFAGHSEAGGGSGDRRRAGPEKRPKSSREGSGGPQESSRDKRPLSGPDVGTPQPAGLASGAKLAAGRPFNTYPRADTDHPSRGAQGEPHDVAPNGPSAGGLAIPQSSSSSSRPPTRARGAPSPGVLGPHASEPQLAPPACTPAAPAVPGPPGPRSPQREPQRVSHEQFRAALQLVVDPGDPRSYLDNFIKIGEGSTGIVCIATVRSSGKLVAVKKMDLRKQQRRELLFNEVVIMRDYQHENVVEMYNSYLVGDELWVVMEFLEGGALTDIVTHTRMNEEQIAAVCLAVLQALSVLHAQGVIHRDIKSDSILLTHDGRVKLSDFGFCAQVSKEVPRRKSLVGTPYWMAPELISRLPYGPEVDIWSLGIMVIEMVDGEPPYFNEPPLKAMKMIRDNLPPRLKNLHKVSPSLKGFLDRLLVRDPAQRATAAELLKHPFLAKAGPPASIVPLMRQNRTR

K562 = assay: Antitumor activity against human K562 cells after 48 hrs by sulforhodamine B protein assay; format: functional; settings: K562, 48 h; in short: as §1
[7] = target: Platelet-derived growth factor receptor beta (Homo sapiens) (UniProt P09619); assay: Inhibition of PDGFRbeta at 10 uM
Chain of Platelet-derived growth factor receptor beta (Homo sapiens) (P09619 whole entry): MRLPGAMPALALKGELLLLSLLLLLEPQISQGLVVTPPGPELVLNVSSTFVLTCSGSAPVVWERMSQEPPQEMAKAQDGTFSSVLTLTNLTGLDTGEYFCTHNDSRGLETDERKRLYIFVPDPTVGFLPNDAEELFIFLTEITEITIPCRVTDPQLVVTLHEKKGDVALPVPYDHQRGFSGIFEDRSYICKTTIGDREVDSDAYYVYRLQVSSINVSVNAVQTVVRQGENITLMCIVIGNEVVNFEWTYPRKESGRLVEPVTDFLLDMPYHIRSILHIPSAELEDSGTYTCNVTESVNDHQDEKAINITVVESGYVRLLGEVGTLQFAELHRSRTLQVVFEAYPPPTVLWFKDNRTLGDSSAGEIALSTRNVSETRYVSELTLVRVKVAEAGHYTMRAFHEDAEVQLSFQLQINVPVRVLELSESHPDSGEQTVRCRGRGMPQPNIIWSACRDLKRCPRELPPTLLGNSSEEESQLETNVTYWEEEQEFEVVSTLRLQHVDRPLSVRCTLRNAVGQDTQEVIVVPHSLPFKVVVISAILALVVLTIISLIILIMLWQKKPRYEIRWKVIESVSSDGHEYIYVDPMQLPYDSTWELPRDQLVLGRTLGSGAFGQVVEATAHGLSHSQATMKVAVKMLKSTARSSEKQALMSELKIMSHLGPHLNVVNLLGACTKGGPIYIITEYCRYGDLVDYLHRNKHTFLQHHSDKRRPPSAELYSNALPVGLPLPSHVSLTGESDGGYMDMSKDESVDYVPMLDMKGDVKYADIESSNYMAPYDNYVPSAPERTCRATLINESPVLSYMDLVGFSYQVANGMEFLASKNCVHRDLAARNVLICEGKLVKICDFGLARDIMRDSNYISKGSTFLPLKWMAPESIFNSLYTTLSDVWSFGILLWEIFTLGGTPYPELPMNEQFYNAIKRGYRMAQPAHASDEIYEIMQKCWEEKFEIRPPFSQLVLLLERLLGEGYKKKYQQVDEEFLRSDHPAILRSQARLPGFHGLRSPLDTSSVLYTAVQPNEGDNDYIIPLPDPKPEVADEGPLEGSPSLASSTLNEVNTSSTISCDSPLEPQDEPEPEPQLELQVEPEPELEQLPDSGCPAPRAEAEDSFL

[8] = target: Angiopoietin-1 receptor (Homo sapiens) (UniProt Q02763); assay: Inhibition of TIE2 at 10 uM
[9] = target: Receptor-type tyrosine-protein kinase FLT3 (Homo sapiens) (UniProt P36888); assay: Inhibition of FLT3 at 10 uM
Chain of Receptor-type tyrosine-protein kinase FLT3 (Homo sapiens) (P36888 whole entry): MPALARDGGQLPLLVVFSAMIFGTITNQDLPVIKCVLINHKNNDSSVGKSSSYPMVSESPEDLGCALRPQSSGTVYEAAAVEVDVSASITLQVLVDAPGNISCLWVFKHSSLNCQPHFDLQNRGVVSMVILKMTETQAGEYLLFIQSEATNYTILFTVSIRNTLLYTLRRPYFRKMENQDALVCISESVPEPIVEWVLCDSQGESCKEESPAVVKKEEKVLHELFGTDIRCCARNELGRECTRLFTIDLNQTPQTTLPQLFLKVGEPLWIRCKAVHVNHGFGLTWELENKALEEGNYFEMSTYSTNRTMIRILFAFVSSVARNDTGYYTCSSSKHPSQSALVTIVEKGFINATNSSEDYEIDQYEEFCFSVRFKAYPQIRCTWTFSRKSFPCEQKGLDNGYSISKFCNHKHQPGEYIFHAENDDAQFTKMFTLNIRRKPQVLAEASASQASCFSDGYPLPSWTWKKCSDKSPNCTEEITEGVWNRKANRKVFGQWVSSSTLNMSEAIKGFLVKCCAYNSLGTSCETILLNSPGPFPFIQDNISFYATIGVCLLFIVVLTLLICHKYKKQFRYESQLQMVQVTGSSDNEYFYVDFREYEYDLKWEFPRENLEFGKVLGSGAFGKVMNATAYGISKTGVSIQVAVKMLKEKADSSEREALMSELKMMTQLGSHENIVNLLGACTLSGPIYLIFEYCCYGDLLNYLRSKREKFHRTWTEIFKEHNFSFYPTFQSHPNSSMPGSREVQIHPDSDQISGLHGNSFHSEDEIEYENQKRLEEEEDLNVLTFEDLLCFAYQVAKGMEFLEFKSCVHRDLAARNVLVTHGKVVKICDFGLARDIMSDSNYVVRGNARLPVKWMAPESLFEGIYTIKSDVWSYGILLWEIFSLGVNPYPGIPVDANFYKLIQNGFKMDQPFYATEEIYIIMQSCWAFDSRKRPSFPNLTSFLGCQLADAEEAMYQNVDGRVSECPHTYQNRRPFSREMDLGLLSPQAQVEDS

[10] = target: Epidermal growth factor receptor (Homo sapiens) (UniProt P00533); assay: Inhibition of EGFR at 10 uM
[11] = target: Cyclin-dependent kinase 4 (Homo sapiens, UniProt P11802); assay: Inhibition of CDK4
[12] = target: Vascular endothelial growth factor receptor 3 (Homo sapiens, UniProt P35916); assay: Inhibition of VEGFR3
[13] = target: Receptor-type tyrosine-protein kinase FLT3 (Homo sapiens, UniProt P36888); assay: Inhibition of FLT3
Chain of Receptor-type tyrosine-protein kinase FLT3 (P36888 whole entry): as above

Chain of RAC-alpha serine/threonine-protein kinase (Homo sapiens) (P31749 whole entry): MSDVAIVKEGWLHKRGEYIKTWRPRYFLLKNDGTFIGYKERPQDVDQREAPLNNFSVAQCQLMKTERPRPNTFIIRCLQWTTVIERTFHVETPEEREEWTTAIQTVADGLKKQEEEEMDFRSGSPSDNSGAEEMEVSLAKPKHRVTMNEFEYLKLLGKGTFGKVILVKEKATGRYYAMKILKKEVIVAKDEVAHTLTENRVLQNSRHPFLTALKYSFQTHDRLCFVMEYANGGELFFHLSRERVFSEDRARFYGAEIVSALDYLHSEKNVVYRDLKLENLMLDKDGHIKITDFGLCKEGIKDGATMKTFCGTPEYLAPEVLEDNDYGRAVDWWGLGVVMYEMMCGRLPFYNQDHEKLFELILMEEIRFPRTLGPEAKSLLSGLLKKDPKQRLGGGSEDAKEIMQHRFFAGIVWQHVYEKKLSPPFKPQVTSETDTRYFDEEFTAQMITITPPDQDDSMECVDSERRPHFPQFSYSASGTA
Chain of Receptor tyrosine-protein kinase erbB-2 (Homo sapiens) (P04626 whole entry): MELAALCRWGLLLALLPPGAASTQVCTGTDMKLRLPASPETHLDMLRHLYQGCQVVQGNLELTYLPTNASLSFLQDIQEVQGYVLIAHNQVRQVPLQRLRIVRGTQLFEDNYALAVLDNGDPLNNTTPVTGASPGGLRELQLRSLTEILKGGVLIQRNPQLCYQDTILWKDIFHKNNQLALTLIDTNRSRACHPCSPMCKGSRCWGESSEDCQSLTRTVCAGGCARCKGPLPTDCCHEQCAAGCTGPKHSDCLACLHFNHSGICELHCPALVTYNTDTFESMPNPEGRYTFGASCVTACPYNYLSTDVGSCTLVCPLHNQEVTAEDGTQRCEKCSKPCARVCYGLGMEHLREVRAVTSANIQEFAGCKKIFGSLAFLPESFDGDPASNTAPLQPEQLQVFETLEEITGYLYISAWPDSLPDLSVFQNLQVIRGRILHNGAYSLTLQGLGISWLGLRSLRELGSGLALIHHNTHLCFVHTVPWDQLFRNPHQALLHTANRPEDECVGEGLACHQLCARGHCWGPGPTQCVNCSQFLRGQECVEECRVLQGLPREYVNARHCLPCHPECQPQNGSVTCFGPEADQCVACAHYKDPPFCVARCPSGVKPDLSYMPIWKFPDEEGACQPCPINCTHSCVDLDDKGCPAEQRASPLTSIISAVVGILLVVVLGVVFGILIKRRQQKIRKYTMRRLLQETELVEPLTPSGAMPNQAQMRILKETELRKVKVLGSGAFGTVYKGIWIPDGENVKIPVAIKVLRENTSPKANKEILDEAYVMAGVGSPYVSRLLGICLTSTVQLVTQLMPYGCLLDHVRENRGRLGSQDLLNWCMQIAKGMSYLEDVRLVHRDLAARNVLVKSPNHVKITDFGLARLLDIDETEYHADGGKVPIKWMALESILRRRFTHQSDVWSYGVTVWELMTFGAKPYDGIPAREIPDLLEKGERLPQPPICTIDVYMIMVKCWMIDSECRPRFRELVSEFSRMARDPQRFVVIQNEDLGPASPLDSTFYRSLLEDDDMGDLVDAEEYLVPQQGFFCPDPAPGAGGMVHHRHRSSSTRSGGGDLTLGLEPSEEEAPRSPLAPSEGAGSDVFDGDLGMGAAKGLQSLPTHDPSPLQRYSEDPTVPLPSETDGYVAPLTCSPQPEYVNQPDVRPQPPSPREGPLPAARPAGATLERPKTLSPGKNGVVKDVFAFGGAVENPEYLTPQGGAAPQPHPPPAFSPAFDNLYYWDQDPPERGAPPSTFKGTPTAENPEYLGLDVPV

SMILES | inhibition [1] | inhibition [2] | inhibition [3] | GI50 (MDA-MB-435) | inhibition [4] | inhibition [5] | inhibition [6] | GI50 (K562) | inhibition [7] | inhibition [8] | inhibition [9] | inhibition [10] | IC50 [11] | IC50 [12] | IC50 [13]
O=C1Cc2cnn(-c3ccc(Br)cc3)c2-c2ccccc2N1 | < 40% | < 40% | < 40% | 1.91 µM | < 40% | < 40% | < 40% | 4.07 µM | < 40% | < 40% | < 40% | – | – | – | –
O=C1Cc2cnn(-c3cc(Cl)cc(Cl)c3)c2-c2ccccc2N1 | < 40% | < 40% | < 40% | < 0.01 µM | < 40% | < 40% | < 40% | < 0.01 µM | < 40% | < 40% | < 40% | – | – | – | –
O=C1Cc2cnn(-c3ccc(C(F)(F)F)cc3)c2-c2ccccc2N1 | < 40% | < 40% | < 40% | 11.2 µM | < 40% | < 40% | < 40% | 12.6 µM | < 40% | < 40% | < 40% | – | – | – | –
O=C1Cc2cnn(-c3ccc(F)cc3F)c2-c2ccccc2N1 | < 40% | < 40% | < 40% | – | < 40% | < 40% | < 40% | – | < 40% | < 40% | < 40% | – | – | – | –
Cc1ccc(-n2ncc3c2-c2ccccc2NC(=O)C3)cc1 | < 40% | < 40% | < 40% | 2.09 µM | < 40% | < 40% | < 40% | 1.78 µM | < 40% | < 40% | < 40% | – | – | – | –
CC(C)(C)c1ccc(-n2ncc3c2-c2ccccc2NC(=O)C3)cc1 | < 40% | < 40% | < 40% | 18.6 µM | < 40% | < 40% | < 40% | 31.6 µM | < 40% | < 40% | < 40% | – | – | > 10 µM | –
O=C1Cc2cnn(-c3ccc([N+](=O)[O-])cc3)c2-c2ccccc2N1 | < 40% | < 40% | < 40% | – | < 40% | < 40% | < 40% | – | < 40% | < 40% | < 40% | – | – | – | –
COc1ccc(-n2ncc3c2-c2ccccc2NC(=O)C3)cc1 | < 40% | < 40% | < 40% | 0.025 µM | < 40% | < 40% | < 40% | 0.35 µM | < 40% | < 40% | < 40% | – | – | – | –
O=C1Cc2cnn(-c3ccc(Cl)cc3)c2-c2ccccc2N1 | < 40% | < 40% | < 40% | – | < 40% | < 40% | < 40% | – | < 40% | < 40% | – | – | – | – | > 10 µM

Continued, values first:

inhibition [1] | inhibition [2] | inhibition [3] | GI50 (MDA-MB-435) | inhibition [4] | inhibition [5] | inhibition [6] | GI50 (K562) | inhibition [7] | inhibition [8] | inhibition [9] | inhibition [10] | IC50 [11] | IC50 [12] | IC50 [13] | SMILES
< 40% | < 40% | < 40% | – | < 40% | < 40% | < 40% | – | < 40% | < 40% | < 40% | < 40% | – | – | – | O=C1Cc2cnn(-c3ccccc3)c2-c2ccccc2N1
< 40% | < 40% | < 40% | – | < 40% | < 40% | < 40% | – | < 40% | < 40% | < 40% | – | – | – | – | O=C1Cc2cnn(-c3ccccc3Cl)c2-c2ccccc2N1
< 40% | < 40% | < 40% | – | < 40% | < 40% | < 40% | – | < 40% | < 40% | < 40% | – | > 10 µM | – | – | O=C1Cc2cnn(-c3cccc(Cl)c3)c2-c2ccccc2N1
< 40% | < 40% | < 40% | – | < 40% | < 40% | < 40% | – | < 40% | < 40% | < 40% | – | – | – | – | Cc1ccccc1-n1ncc2c1-c1ccccc1NC(=O)C2
< 40% | < 40% | < 40% | – | < 40% | < 40% | < 40% | – | < 40% | < 40% | < 40% | – | – | – | – | O=C1Cc2cnn(-c3ccccc3Br)c2-c2ccccc2N1
< 40% | < 40% | < 40% | – | < 40% | < 40% | < 40% | – | < 40% | < 40% | < 40% | – | – | – | – | O=C1Cc2cnn(-c3ccccc3F)c2-c2ccccc2N1
